The target in assay [1] is T1, Oxytocin receptor (Rattus norvegicus, UniProt P70536).
T1 sequence (P70536 whole entry): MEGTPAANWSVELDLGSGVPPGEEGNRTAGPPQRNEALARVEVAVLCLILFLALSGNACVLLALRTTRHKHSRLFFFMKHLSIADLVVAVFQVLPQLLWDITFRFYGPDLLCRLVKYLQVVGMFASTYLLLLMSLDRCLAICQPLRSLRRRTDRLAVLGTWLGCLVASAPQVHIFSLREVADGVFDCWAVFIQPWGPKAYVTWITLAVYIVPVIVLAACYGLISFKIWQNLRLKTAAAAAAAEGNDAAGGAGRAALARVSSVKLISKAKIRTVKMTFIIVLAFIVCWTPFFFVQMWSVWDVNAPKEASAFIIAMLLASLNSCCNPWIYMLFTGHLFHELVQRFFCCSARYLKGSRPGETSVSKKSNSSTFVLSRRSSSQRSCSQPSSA
Briefly: Inhibition of radioligand [3H]oxytocin binding at the oxytocin (OT) receptor in rat uterine tissue. Put shortly:
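Uteri taken from rats given diethylstilbestrol dipropionate (0.3 mg/kg ip, 18–24 h before), crude membranes. 1 nM [3H]OT (30–60 Ci/mmol), equilibrium 60 min at 22 °C in 50 mM Tris-HCl, 5 mM MgCl2, 0.1% BSA, pH 7.4. Nonspecific binding with 1 mM unlabeled OT. Filtered on glass fiber. Initial single-concentration screen, then IC50 from seven concentrations by linear regression.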

In assay [2] the target is Vasopressin V2 receptor (Rattus norvegicus, UniProt Q00788). Put plainly: Inhibition of radioligand [3H]-AVP binding to the vasopressin V2 receptor in rat kidney tissue. An outline of the steps: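 [3H]AVP (80–90 Ci/mmol) at 2 nM competed on crude membranes from male rat kidney medulla (V2 sites). Equilibrium 30 min at 30 °C in 100 mM Tris-HCl, 5 mM MgCl2, 0.1% BSA, 50 μM PMSF, 50 μg/mL bacitracin, pH 8.0. Nonspecific binding with 10 μM unlabeled AVP. Glass-fiber filtration. IC50 by linear regression of % inhibition vs log concentration, seven concentrations.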

Assay [3] concerns the target Vasopressin V1 receptor (Rattus norvegicus, UniProt P48974+P30560). Briefly: Inhibition of radioligand [3H]AVP binding to the vasopressin V1 receptor in rat liver tissue. An outline of the steps: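 Crude membranes from male rat liver (V1 sites) competed with 1 nM [3H]AVP (80–90 Ci/mmol). Equilibrium 30 min, 30 °C, buffer 100 mM Tris-HCl, 5 mM MgCl2, 0.1% BSA, 50 μM PMSF, 50 μg/mL bacitracin, pH 8.0. 10 μM unlabeled AVP for nonspecific binding. Filtration through glass-fiber filters. IC50 from linear regression over seven concentrations.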

Vasopressin V2 receptor, sequence (Q00788 whole entry): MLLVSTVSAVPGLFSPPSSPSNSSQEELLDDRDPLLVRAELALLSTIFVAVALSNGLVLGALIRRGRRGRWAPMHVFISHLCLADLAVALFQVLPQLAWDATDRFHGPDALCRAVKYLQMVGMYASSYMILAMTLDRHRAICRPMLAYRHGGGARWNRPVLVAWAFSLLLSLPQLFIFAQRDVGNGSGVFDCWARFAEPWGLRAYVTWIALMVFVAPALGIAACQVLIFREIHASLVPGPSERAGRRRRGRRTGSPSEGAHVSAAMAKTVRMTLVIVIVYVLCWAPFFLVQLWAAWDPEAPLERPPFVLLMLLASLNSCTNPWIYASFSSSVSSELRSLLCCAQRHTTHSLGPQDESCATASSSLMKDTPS

`CC1(C)[C@@H]2CC[C@@]1(CS(=O)(=O)N1CCC3(C=Cc4ccccc43)CC1)[C@@](O)(CNC(=O)CC13CC4CC(CC(C4)C1)C3)C2`: the IC50 (usually the concentration at which inhibition is half-maximal) in assay [1] is 480 nM; in assay [2] it was more than 3000 nM; in assay [3], more than 3000 nM.
Take `CC1(C)[C@@H]2CC[C@@]1(CS(=O)(=O)N1CCC3(CCc4ccccc43)CC1)[C@@H](N1C(=O)C3CCC(=N)N3C1=O)C2` (stereo not given in full): the figures for the IC50 in assay [1], in assay [2] and in assay [3] were 21 nM, 3800 nM and 1100 nM, respectively.
Consider `CC1NC(=O)N([C@H]2C[C@H]3CC[C@]2(CS(=O)(=O)N2CCC4(CCc5ccccc54)CC2)C3(C)C)C1=O` (stereo not given in full), for which the IC50 in assay [1] is 14 nM; in assay [2] it was 2100 nM; in assay [3] it was 710 nM.
For `CC1(C)[C@@H]2CC[C@@]1(CS(=O)(=O)N1CCC3(C=Cc4ccccc43)CC1)[C@@](O)(CN1C(=O)CCC1=O)C2` the same measures were 110 nM, more than 3000 nM and 3000 nM.
As for `CC1(C)[C@@H]2CC[C@@]1(CS(=O)(=O)N1CCC3(CCc4ccccc43)CC1)[C@@](O)(CN1CCCC1=O)C2`, the half-maximal inhibitory concentration (IC50) in assay [1] is 150 nM; in assay [2], more than 3000 nM; in assay [3] it was 3000 nM.
For the compound `CC1(C)[C@@H]2CC[C@@]1(CS(=O)(=O)N1CCC3(CCc4ccccc43)CC1)[C@@H](NC(=O)C1CNC(=O)N1)C2` (stereo not given in full), the IC50 in assay [1] is 92 nM; in assay [2], more than 3000 nM; in assay [3], more than 3000 nM.
For the compound `CC1(C)[C@@H]2CC[C@@]1(CS(=O)(=O)N1CCC3(CCc4ccccc43)CC1)[C@@H](NC(=O)CCCc1ccccc1)C2`, the IC50 in assay [1] was 570 nM; in assay [2], more than 10000 nM; in assay [3], more than 1000 nM.
For the compound `CC1(C)[C@@H]2CC[C@@]1(CS(=O)(=O)N1CCC3(C=Cc4ccccc43)CC1)[C@@](O)(CNC(=O)c1ccccn1)C2`, the IC50 came out at 180 nM in assay [1], 3600 nM in assay [2] and 1100 nM in assay [3].
Consider `CC1(C)[C@@H]2CC[C@@]1(CS(=O)(=O)N1CCC3(CCc4ccccc43)CC1)[C@@H](NC(=O)CCc1c[nH]cn1)C2`, for which the IC50 in assay [1] was found to be 94 nM; in assay [2], 21000 nM; in assay [3] it was 5800 nM.
For `CC1(C)[C@@H]2CC[C@@]1(CS(=O)(=O)N1CCC3(CCc4ccccc43)CC1)[C@@H](NC(=O)NCCc1c[nH]cn1)C2` the same measures were 68 nM, 14000 nM and 4700 nM.
`CC1(C)[C@@H]2CC[C@@]1(CS(=O)(=O)N1CCC3(C=Cc4ccccc43)CC1)[C@@](O)(CNC(=O)C1CN3CCC1CC3)C2` (stereo not given in full): the IC50 in assay [1] is 57 nM; in assay [2] it was 6100 nM; in assay [3], 470 nM.
On the same counts, the results for `CC1(C)[C@@H]2CC[C@@]1(CS(=O)(=O)N1CCC3(CCc4ccccc43)CC1)[C@@H](N1C(=O)CN(CCCn3ccnc3)C1=O)C2` are 19 nM, 1900 nM and 500 nM.
For `CN1CC(=O)N([C@H]2C[C@H]3CC[C@]2(CS(=O)(=O)N2CCC4(CCc5ccccc54)CC2)C3(C)C)C1=O` the same measures were 14 nM, 2700 nM and 960 nM.
On the same counts, the results for `CC1(C)[C@@H]2CC[C@@]1(CS(=O)(=O)N1CCC3(C=Cc4ccccc43)CC1)[C@@](O)(CN1C(=O)CNC1=O)C2` are 50 nM, 7400 nM and 2700 nM.
Regarding `CC1(C)[C@@H]2CC[C@@]1(CS(=O)(=O)N1CCC3(CCc4ccccc43)CC1)[C@@H](N1C(=O)CN(CC#N)C1=O)C2`, the half-maximal inhibitory concentration (IC50) in assay [1] came out at 4.2 nM; in assay [2], 1700 nM; in assay [3], 530 nM.
On to `CC1(C)[C@@H]2CC[C@@]1(CS(=O)(=O)N1CCC3(CCc4ccccc43)CC1)[C@@H](NC(=O)[C@@H](N)CCS(C)(=O)=O)C2`, for which the figures for the half-inhibitory concentration (IC50) in assay [1], in assay [2] and in assay [3] were 12 nM, 2400 nM and 890 nM, respectively.
As for `Cn1cncc1CC(=O)N[C@@H](CCC(N)=O)C(=O)N[C@H]1C[C@H]2CC[C@]1(CS(=O)(=O)N1CCC3(CCc4ccccc43)CC1)C2(C)C`, the IC50 in assay [1] was 2.3 nM; in assay [2], more than 300 nM; in assay [3] it was more than 300 nM.
Consider `CCC(C)(C)C(=O)NCC[C@@]1(O)C[C@H]2CC[C@]1(CS(=O)(=O)N1CCC3(C=Cc4ccccc43)CC1)C2(C)C`, for which the IC50 in assay [1] amounted to 45 nM; in assay [2], 13000 nM; in assay [3], 2300 nM.
Turning to `CC1(C)[C@@H]2CC[C@@]1(CS(=O)(=O)N1CCC3(C=Cc4ccccc43)CC1)[C@](O)(CN)C2`, the concentration for half-maximal inhibition (IC50) in assay [1] was 10000 nM; in assay [2], 100000 nM; in assay [3] it was 100000 nM.
For the compound `CC1(C)[C@@H]2CC[C@@]1(CS(=O)(=O)N1CCC3(CCc4ccccc43)CC1)[C@@H](NC(=O)/C=C/c1c[nH]cn1)C2`, the IC50 in assay [1] was found to be 150 nM; in assay [2], 20000 nM; in assay [3] it was 5200 nM.
In the case of `CC1(C)[C@@H]2CC[C@@]1(CS(=O)(=O)N1CCC3(CCc4ccccc43)CC1)[C@@H](NC(=O)C(N)CCC#N)C2` (stereo not given in full), the 50% inhibitory concentration (IC50) in assay [1] was found to be 46 nM; in assay [2], 6500 nM; in assay [3], 1400 nM.
`CC1(C)[C@@H]2CC[C@@]1(CS(=O)(=O)N1CCC3(CCc4ccccc43)CC1)[C@@H](NC(=O)C(CCS(C)(=O)=O)c1c[nH]cn1)C2` (stereo in doubt): the IC50 is 11 nM in assay [1], 2900 nM in assay [2] and 1500 nM in assay [3].
For `CC1(C)[C@@H]2CC[C@@]1(CS(=O)(=O)N1CCC3(C=Cc4ccccc43)CC1)[C@@](O)(CNC(=O)NC1CCCCC1)C2`, the IC50 in assay [1] came out at 170 nM; in assay [2], 18000 nM; in assay [3], 950 nM.
On the same counts, the results for `CC1(C)[C@@H]2CC[C@@]1(CS(=O)(=O)N1CCC3(CCc4ccccc43)CC1)[C@@H](NC(=O)c1cccs1)C2` are 620 nM, more than 10000 nM and more than 10000 nM.
On the same counts, the results for `CC1(C)[C@@H]2CC[C@@]1(CS(=O)(=O)N1CCC3(CCc4ccccc43)CC1)[C@@H](NC(=O)NC1CN3CCC1CC3)C2` (single isomer, unassigned; isomer A) are 47 nM, 8700 nM and 1700 nM.
With `CC1(C)[C@@H]2CC[C@@]1(CS(=O)(=O)N1CCC3(C=Cc4ccccc43)CC1)[C@@](O)(CCNC(=O)c1ccncc1)C2`, the results for the half-maximal inhibitory concentration (IC50) in assay [1], in assay [2] and in assay [3] were 79 nM, more than 1000 nM and more than 1000 nM, respectively.
Turning to `COC(=O)CNC(=O)N[C@H]1C[C@H]2CC[C@]1(CS(=O)(=O)N1CCC3(CCc4ccccc43)CC1)C2(C)C`, the half-maximal inhibitory concentration (IC50) was 160 nM in assay [1], more than 3000 nM in assay [2] and more than 3000 nM in assay [3].
As to `CC1(C)[C@@H]2CC[C@@]1(CS(=O)(=O)N1CCC3(C=Cc4ccccc43)CC1)[C@@](O)(CN)C2`, the IC50 in assay [1] was 1300 nM; in assay [2], more than 10000 nM; in assay [3] it was more than 1000 nM.
As for `CC1(C)[C@@H]2CC[C@@]1(CS(=O)(=O)N1CCC3(CCc4ccccc43)CC1)[C@@H](NC(=O)C(N)CS(N)(=O)=O)C2` (stereo not given in full), the IC50 was found to be 200 nM in assay [1], 14000 nM in assay [2] and 2900 nM in assay [3].
For `Cn1cnc(CC(=O)N[C@@H](CCC(N)=O)C(=O)N[C@H]2C[C@H]3CC[C@]2(CS(=O)(=O)N2CCC4(CCc5ccccc54)CC2)C3(C)C)c1` the same measures were 1.7 nM, 620 nM and 1900 nM.

The record behind these values is ChEMBL document CHEMBL1126550, “Nanomolar-affinity, non-peptide oxytocin receptor antagonists” (J Med Chem, 1993).
